From ChEMBL document CHEMBL3351332 (J Med Chem, 2014)
pEC50, pIC50: −log10 of the molar value.

Legend:
Cannabinoid receptor 1 [1] = biological target: T1, Cannabinoid receptor 1 (Homo sapiens, UniProt P21554); test: Agonist activity at human CB1 receptor stably expressed in RD-HGA16 cells assessed as calcium mobilization at 10000 nM after 15 mins by FLIPR assay relative to CP55,940; format: functional, cell-based
How it was run: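 Cells plated at 25 000/well the day before in Ham's F12 with 10% FBS, then loaded 45 min at 37 °C with Calcium 5 dye in HBSS/20 mM HEPES/2.5 mM probenecid, pH 7.4. Vehicle pretreatment for 15 min at 37 °C; test compound added on-line, fluorescence read every 1 s over 90 s.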

Cannabinoid receptor 1 [2] = biological target: T1, Cannabinoid receptor 1; test: Antagonist activity at human CB1 receptor stably expressed in RD-HGA16 cells assessed as inhibition of CP55,940-induced calcium mobilization after 15 mins by FLIPR assay; format: functional, cell-based
Cannabinoid receptor 2 [3] = biological target: T2, Cannabinoid receptor 2 (Homo sapiens, UniProt P34972); test: Antagonist activity at human CB2 receptor stably expressed in CHO-RD-HGA16 cells assessed as inhibition of CP55,940-induced calcium mobilization at 10000 nM after 15 mins by FLIPR assay; format: functional, cell-based
Cannabinoid receptor 1 [4] = biological target: T1, Cannabinoid receptor 1; test: Displacement of [3H]CP55,940 from human CB1 receptor expressed in HEK293 cells after 1 hr by scintillation counting; format: cell-based
Cannabinoid receptor 1 [5] = biological target: T1, Cannabinoid receptor 1; test: Displacement of [3H]CP55,940 from human CB1 receptor expressed in HEK293 cells after 1 hr by scintillation counting relative to control; format: cell-based
Cannabinoid receptor 2 [6] = biological target: T2, Cannabinoid receptor 2; test: Antagonist activity at human CB2 receptor stably expressed in CHO-RD-HGA16 cells assessed as inhibition of CP55,940-induced calcium mobilization after 15 mins by FLIPR assay; format: functional, cell-based
Cannabinoid receptor 1 [7] = biological target: T1, Cannabinoid receptor 1; test: Allosteric modulation at human CB1 receptor stably expressed in RD-HGA16 cells assessed as inhibition of CP55,940-induced calcium mobilization after 15 mins by FLIPR assay; format: functional, cell-based
How it was run: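 Cells plated the day before at 25 000/well and loaded 45 min at 37 °C with Calcium 5 dye in HBSS/20 mM HEPES/2.5 mM probenecid, pH 7.4. Fluorescence was read every 1 s for 90 s.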

T1 sequence (P21554 whole entry): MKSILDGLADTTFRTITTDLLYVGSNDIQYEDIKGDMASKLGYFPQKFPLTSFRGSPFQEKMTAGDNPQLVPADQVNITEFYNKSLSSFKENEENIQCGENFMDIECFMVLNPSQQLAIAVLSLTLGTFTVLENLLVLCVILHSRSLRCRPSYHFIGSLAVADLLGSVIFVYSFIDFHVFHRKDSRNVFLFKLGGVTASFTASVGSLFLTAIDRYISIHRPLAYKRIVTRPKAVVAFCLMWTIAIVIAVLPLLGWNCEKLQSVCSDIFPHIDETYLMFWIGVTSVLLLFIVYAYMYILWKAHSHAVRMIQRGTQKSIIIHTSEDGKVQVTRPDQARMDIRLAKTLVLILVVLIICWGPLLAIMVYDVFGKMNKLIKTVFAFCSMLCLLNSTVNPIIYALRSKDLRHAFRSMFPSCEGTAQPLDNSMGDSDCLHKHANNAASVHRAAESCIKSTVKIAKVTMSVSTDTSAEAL
T2 sequence (P34972 whole entry): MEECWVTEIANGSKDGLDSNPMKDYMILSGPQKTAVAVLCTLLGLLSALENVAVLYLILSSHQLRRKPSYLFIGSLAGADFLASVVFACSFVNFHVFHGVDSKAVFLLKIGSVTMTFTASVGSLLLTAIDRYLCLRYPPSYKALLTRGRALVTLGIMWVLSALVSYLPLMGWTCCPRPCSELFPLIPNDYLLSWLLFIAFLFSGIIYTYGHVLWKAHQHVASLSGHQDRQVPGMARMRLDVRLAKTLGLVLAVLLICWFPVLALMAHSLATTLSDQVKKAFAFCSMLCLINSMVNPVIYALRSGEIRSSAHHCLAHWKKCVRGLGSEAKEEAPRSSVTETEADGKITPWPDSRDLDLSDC

## CCCN(CCC)c1cccc(-c2cccc(NC(=O)Nc3ccc(Cl)cc3)c2)n1
Cannabinoid receptor 1 [1]
  Activity: 29%
Cannabinoid receptor 1 [2]
  pIC50: 6.43
Cannabinoid receptor 2 [3]
  inhibition: < 35%

## Cc1cccc(C)c1NC(=O)Nc1cccc(-c2cccc(N3CCCC3)n2)c1
Cannabinoid receptor 1 [1]
  Activity: < 15%
Cannabinoid receptor 1 [2]
  pIC50: < 5.00
Cannabinoid receptor 2 [3]
  inhibition: < 35%

## CCCCNc1cccc(-c2cccc(NC(=O)Nc3ccc(Cl)cc3)c2)n1
Cannabinoid receptor 1 [1]
  Activity: 26.5%
Cannabinoid receptor 1 [2]
  pIC50: 7.03
Cannabinoid receptor 1 [4]
  pEC50: 5.82
Cannabinoid receptor 1 [5]
  Emax: 161%
Cannabinoid receptor 2 [3]
  inhibition: < 35%

## CCc1c(C(=O)NCCc2ccc(N3CCCCC3)cc2)[nH]c2ccc(Cl)cc12
Cannabinoid receptor 1 [2]
  inhibition: Dose-dependent effect

## CCN(CC)c1cccc(-c2cccc(NC(=O)Nc3ccc(Cl)cc3)c2)n1
Cannabinoid receptor 1 [1]
  Activity: < 15%
Cannabinoid receptor 1 [2]
  pIC50: 6.90
Cannabinoid receptor 2 [3]
  inhibition: < 35%

## O=C(Nc1ccc(F)cc1)Nc1cccc(-c2cccc(N3CCCC3)n2)c1
Cannabinoid receptor 1 [1]
  Activity: 23.2%
Cannabinoid receptor 1 [2]
  pIC50: 7.49
Cannabinoid receptor 1 [4]
  pEC50: 6.68
Cannabinoid receptor 1 [5]
  Emax: 172%
Cannabinoid receptor 2 [3]
  inhibition: < 35%

## O=C(Nc1ccc(Cl)nc1)Nc1cccc(-c2cccc(N3CCCC3)n2)c1
Cannabinoid receptor 1 [1]
  Activity: < 15%
Cannabinoid receptor 1 [2]
  pIC50: 6.87
Cannabinoid receptor 1 [4]
  pEC50: 6.39
Cannabinoid receptor 1 [5]
  Emax: 196%
Cannabinoid receptor 2 [3]
  inhibition: < 35%

## CCCCCNc1cccc(-c2cccc(NC(=O)Nc3ccc(Cl)cc3)c2)n1
Cannabinoid receptor 1 [1]
  Activity: < 15%
Cannabinoid receptor 1 [2]
  pIC50: 6.06
Cannabinoid receptor 2 [3]
  inhibition: < 35%

## CCCNc1cccc(-c2cccc(NC(=O)Nc3ccc(Cl)cc3)c2)n1
Cannabinoid receptor 1 [1]
  Activity: 19.6%
Cannabinoid receptor 1 [2]
  pIC50: 6.51
Cannabinoid receptor 2 [3]
  inhibition: < 35%

## O=C(Nc1cc(Cl)cc(Cl)c1)Nc1cccc(-c2cccc(N3CCCC3)n2)c1
Cannabinoid receptor 1 [1]
  Activity: 22.2%
Cannabinoid receptor 1 [2]
  pIC50: 6.15
Cannabinoid receptor 2 [6]
  pIC50: < 5.00

## O=C(Nc1cccc(Cl)c1)Nc1cccc(-c2cccc(N3CCCC3)n2)c1
Cannabinoid receptor 1 [1]
  Activity: 19.6%
Cannabinoid receptor 1 [2]
  pIC50: 6.64
Cannabinoid receptor 2 [3]
  inhibition: < 35%

## O=C(Nc1cccc(-c2cccc(N3CCCC3)n2)c1)Nc1ccc2ccccc2c1
Cannabinoid receptor 1 [1]
  Activity: < 15%
Cannabinoid receptor 1 [2]
  pIC50: 6.05
Cannabinoid receptor 2 [3]
  inhibition: < 35%

## CC(=O)Nc1cccc(-c2cccc(NC(=O)Nc3ccc(Cl)cc3)c2)n1
Cannabinoid receptor 1 [1]
  Activity: 47%
Cannabinoid receptor 1 [2]
  pIC50: 6.60
Cannabinoid receptor 2 [6]
  pIC50: 5.29

## CCc1ccccc1NC(=O)Nc1cccc(-c2cccc(N3CCCC3)n2)c1
Cannabinoid receptor 1 [1]
  Activity: < 15%
Cannabinoid receptor 1 [2]
  pIC50: < 5.00
Cannabinoid receptor 2 [3]
  inhibition: < 35%

## O=C(Nc1cccc(-c2cccc(N3CCCC3)n2)c1)Nc1cccc2ccccc12
Cannabinoid receptor 1 [1]
  Activity: < 15%
Cannabinoid receptor 1 [2]
  pIC50: < 5.00
Cannabinoid receptor 2 [3]
  inhibition: < 35%

## O=C(Nc1ccc(Cl)cc1)Nc1cccc(-c2cccc(N3CCCCC3)n2)c1
Cannabinoid receptor 1 [1]
  Activity: 35%
Cannabinoid receptor 1 [2]
  pIC50: 7.02
Cannabinoid receptor 2 [6]
  pIC50: < 5.00
Cannabinoid receptor 1 [5]
  Emax: 132%

## O=C(Nc1cccc(-c2cccc(N3CCCC3)n2)c1)Nc1ccc(Cl)c(Cl)c1
Cannabinoid receptor 1 [1]
  Activity: < 15%
Cannabinoid receptor 1 [2]
  pIC50: 6.79
Cannabinoid receptor 2 [6]
  pIC50: < 5.00

## N#Cc1ccc(NC(=O)Nc2cccc(-c3cccc(N4CCCC4)n3)c2)cc1
Cannabinoid receptor 1 [1]
  Activity: 30%
Cannabinoid receptor 1 [2]
  pIC50: 7.48
Cannabinoid receptor 1 [4]
  pEC50: 7.26
Cannabinoid receptor 1 [7]
  Activity: Dose-dependent effect
Cannabinoid receptor 2 [6]
  pIC50: < 5.00
Cannabinoid receptor 1 [5]
  Emax: 172%

## Cc1cc(C)cc(NC(=O)Nc2cccc(-c3cccc(N4CCCC4)n3)c2)c1
Cannabinoid receptor 1 [1]
  Activity: < 15%
Cannabinoid receptor 1 [2]
  pIC50: 5.73
Cannabinoid receptor 2 [3]
  inhibition: < 35%

## O=C(Nc1cccc(-c2cccc(N3CCCC3)n2)c1)Nc1ccc2c(c1)OCO2
Cannabinoid receptor 1 [1]
  Activity: < 15%
Cannabinoid receptor 1 [2]
  pIC50: 6.51
Cannabinoid receptor 2 [3]
  inhibition: < 35%

## O=C(Nc1ccc(Cl)cc1)Nc1cccc(-c2cccc(N3CCCC3)n2)c1
Cannabinoid receptor 1 [1]
  Activity: 28.2%
Cannabinoid receptor 1 [2]
  inhibition: Dose-dependent effect
Cannabinoid receptor 2 [6]
  pIC50: < 5.00
Cannabinoid receptor 1 [5]
  Emax: 174%

## CN(C)c1cccc(-c2cccc(NC(=O)Nc3ccc(Cl)cc3)c2)n1
Cannabinoid receptor 1 [1]
  Activity: < 15%
Cannabinoid receptor 1 [2]
  pIC50: 7.56
Cannabinoid receptor 1 [4]
  pEC50: 6.18
Cannabinoid receptor 1 [7]
  Activity: Dose-dependent effect
Cannabinoid receptor 1 [5]
  Emax: 184%
Cannabinoid receptor 2 [3]
  inhibition: < 35%

## CCNc1cccc(-c2cccc(NC(=O)Nc3ccc(Cl)cc3)c2)n1
Cannabinoid receptor 1 [1]
  Activity: < 15%
Cannabinoid receptor 1 [2]
  pIC50: 6.74
Cannabinoid receptor 2 [3]
  inhibition: < 35%

## O=C(Nc1ccc([N+](=O)[O-])cc1)Nc1cccc(-c2cccc(N3CCCC3)n2)c1
Cannabinoid receptor 1 [1]
  Activity: 27.9%
Cannabinoid receptor 1 [2]
  pIC50: 7.00
Cannabinoid receptor 2 [3]
  inhibition: < 35%

## CCN(C)c1cccc(-c2cccc(NC(=O)Nc3ccc(Cl)cc3)c2)n1
Cannabinoid receptor 1 [1]
  Activity: < 15%
Cannabinoid receptor 1 [2]
  pIC50: 7.27
Cannabinoid receptor 2 [3]
  inhibition: < 35%

## Cc1ccc(NC(=O)Nc2cccc(-c3cccc(N4CCCC4)n3)c2)cc1
Cannabinoid receptor 1 [1]
  Activity: < 15%
Cannabinoid receptor 1 [2]
  pIC50: 6.69
Cannabinoid receptor 2 [3]
  inhibition: < 35%

## CNc1cccc(-c2cccc(NC(=O)Nc3ccc(Cl)cc3)c2)n1
Cannabinoid receptor 1 [1]
  Activity: < 15%
Cannabinoid receptor 1 [2]
  pIC50: 6.50
Cannabinoid receptor 2 [3]
  inhibition: < 35%

## CCCCN(C)c1cccc(-c2cccc(NC(=O)Nc3ccc(Cl)cc3)c2)n1
Cannabinoid receptor 1 [1]
  Activity: 22.1%
Cannabinoid receptor 1 [2]
  pIC50: 6.98
Cannabinoid receptor 2 [3]
  inhibition: < 35%

## COc1cc(NC(=O)Nc2cccc(-c3cccc(N4CCCC4)n3)c2)cc(OC)c1OC
Cannabinoid receptor 1 [1]
  Activity: < 15%
Cannabinoid receptor 1 [2]
  pIC50: < 5.00
Cannabinoid receptor 2 [6]
  pIC50: < 5.00

## CCCN(C)c1cccc(-c2cccc(NC(=O)Nc3ccc(Cl)cc3)c2)n1
Cannabinoid receptor 1 [1]
  Activity: < 15%
Cannabinoid receptor 1 [2]
  pIC50: 6.81
Cannabinoid receptor 2 [3]
  inhibition: < 35%

## CCCCN(CCCC)c1cccc(-c2cccc(NC(=O)Nc3ccc(Cl)cc3)c2)n1
Cannabinoid receptor 1 [1]
  Activity: < 15%
Cannabinoid receptor 1 [2]
  pIC50: 6.16
Cannabinoid receptor 2 [3]
  inhibition: < 35%

## O=C(Nc1ccc(Br)cc1)Nc1cccc(-c2cccc(N3CCCC3)n2)c1
Cannabinoid receptor 1 [1]
  Activity: < 15%
Cannabinoid receptor 1 [2]
  pIC50: 7.01
Cannabinoid receptor 2 [3]
  inhibition: < 35%

## CN(C)c1ccc(NC(=O)Nc2cccc(-c3cccc(N4CCCC4)n3)c2)cc1
Cannabinoid receptor 1 [1]
  Activity: < 15%
Cannabinoid receptor 1 [2]
  pIC50: 5.79
Cannabinoid receptor 2 [3]
  inhibition: < 35%

## CC(C)c1ccccc1NC(=O)Nc1cccc(-c2cccc(N3CCCC3)n2)c1
Cannabinoid receptor 1 [1]
  Activity: < 15%
Cannabinoid receptor 1 [2]
  pIC50: < 5.00
Cannabinoid receptor 2 [3]
  inhibition: < 35%

## CCCCCCNc1cccc(-c2cccc(NC(=O)Nc3ccc(Cl)cc3)c2)n1
Cannabinoid receptor 1 [1]
  Activity: < 15%
Cannabinoid receptor 1 [2]
  pIC50: 5.87
Cannabinoid receptor 2 [3]
  inhibition: < 35%

## O=C(Nc1ccccc1)Nc1cccc(-c2cccc(N3CCCC3)n2)c1
Cannabinoid receptor 1 [1]
  Activity: < 15%
Cannabinoid receptor 1 [2]
  pIC50: 6.78
Cannabinoid receptor 2 [3]
  inhibition: < 35%

## COc1ccc(NC(=O)Nc2cccc(-c3cccc(N4CCCC4)n3)c2)cc1
Cannabinoid receptor 1 [1]
  Activity: < 15%
Cannabinoid receptor 1 [2]
  pIC50: 6.72
Cannabinoid receptor 2 [3]
  inhibition: < 35%

## O=C(Nc1ccc(Cl)cc1)Nc1cccc(-c2cccc(NC3CCCC3)n2)c1
Cannabinoid receptor 1 [1]
  Activity: 35%
Cannabinoid receptor 1 [2]
  pIC50: 6.30
Cannabinoid receptor 2 [6]
  pIC50: < 5.00
